Screens deposited in PubChem by several laboratories.
Hits are enriched below; roughly 3% of the tested compounds scored in any of these assays.
PfGluPho inh = PfG6PD enzyme inhibitors, primary screen, biochemical, fluorescence intensity, uHTS. 350,000 tested, 0.78% active. inhibition, % at 20 µM. glucose-6-phosphate dehydrogenase-6-phosphogluconolactonase (Plasmodium falciparum 3D7). PfGluPho enzyme, NADPH resazurin-diaphorase fluorescence;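 active = inhibition reaching at least a set limit at 20 µM in the primary screen, cut at about 59% in these data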;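 also: 0% = DMSO wells with substrate and 100% = DMSO wells lacking glucose-6-phosphate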
B2AR ag = beta2AR agonists driving receptor internalization, primary screen, cell-based, FAP fluorogen, flow cytometry | response, % (no concentration beside the values) | Am2.2-beta2AR cells | Beta-2 adrenergic receptor (Homo sapiens), P07550 | 340,000 tested, 0.43% active;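 active = response above a set limit, near 3 SD of response in nonfluorescent compounds, cut at about 42% in these data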
MC4R ag barr = MC4R agonists recruiting beta-arrestin, primary screen, cell-based, luminescence, agonist arm of biased-ligand search; Melanocortin receptor 4 (Homo sapiens), P32245; U2OS MC4R beta-arrestin complementation; percent of melanotan II response, DMSO zero; activation, % at 8.9 µM; 360,000 tested, 0.98% active; AID 540308, 2011;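 active = activation above a per-plate cutoff, the mean activation of sample wells on that plate plus 3 SD, cut at about 8% in these data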
MC4R antagonist = MC4R antagonists of cAMP signaling, primary screen, cell-based, TR-FRET, antagonist arm of biased-ligand search | MC4R-expressing cells, MTII-stimulated cAMP, LANCE TR-FRET | inhibition, % at 6.5 µM | 360,000 tested, 0.48% active;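 active = inhibition above its plate's cutoff, the mean of tested wells on that plate plus 3 SD, cut at about 29% in these data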;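 also: 0% = Melanotan II alone and 100% = Melanotan II plus saturating MCL0020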
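Material: human MC4R-expressing U2OS cells. Probe or stimulus: Melanotan II challenge. Dosing: 6.5 µM single dose. Times: 30-min compound, 1-h challenge, 1-h detection, room temperature. Technique: TR-FRET with Eu-cAMP and labeled anti-cAMP, 671 nm. Replication: singlicate.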
ABHD5-PLIN5 inh = ABHD5-PLIN5 interaction inhibitors, primary screen, cell lysate, split luciferase complementation, luminescence | Perilipin-5 (Homo sapiens) + 1-acylglycerol-3-phosphate O-acyltransferase ABHD5 (Homo … | Split G. princeps luciferase complementation, 4 h | inhibition, % at 4 µM | 360,000 tested, 0.78% active | AID 602281, 2012;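 active = inhibition above the mean inhibition across every tested compound plus 3 SD, cut at about 22% in these data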;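 also: 0% = DMSO only wells and the 100% control is not disclosed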
MC4R barr conf = MC4R beta-arrestin agonists, retest, confirmation, cell-based, luminescence, U2OS | shares compounds with MC4R ag barr | U2OS MC4R beta-arrestin recruitment; scaled DMSO 0%, Melanotan II 100% | activation, % at 8.9 µM | 2,400 tested, 31% active;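 active = mean activation across replicates above the hit cutoff set in the earlier primary screen, cut at about 8% in these data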
MOR DOR agonist = agonists of MOR-DOR heterodimerization, counter-screen for MC4R biased agonist project, cell-based, luminescence. U2OS PathHunter beta-arrestin, beta-gal luminescence; percent of deltorphin B response, DMSO zero. AID 602194, 2012. 2,400 tested, 5.8% active. shares compounds with MC4R ag barr. activation, % at 9.2 µM;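 active = mean activation across replicates exceeds the hit threshold derived in the earlier primary screen, cut at about 18% in these data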;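 also: 100% = deltorphin B at 0.9 µM final and 0% = DMSO alone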
Target sequence (P35372 whole entry, looked up): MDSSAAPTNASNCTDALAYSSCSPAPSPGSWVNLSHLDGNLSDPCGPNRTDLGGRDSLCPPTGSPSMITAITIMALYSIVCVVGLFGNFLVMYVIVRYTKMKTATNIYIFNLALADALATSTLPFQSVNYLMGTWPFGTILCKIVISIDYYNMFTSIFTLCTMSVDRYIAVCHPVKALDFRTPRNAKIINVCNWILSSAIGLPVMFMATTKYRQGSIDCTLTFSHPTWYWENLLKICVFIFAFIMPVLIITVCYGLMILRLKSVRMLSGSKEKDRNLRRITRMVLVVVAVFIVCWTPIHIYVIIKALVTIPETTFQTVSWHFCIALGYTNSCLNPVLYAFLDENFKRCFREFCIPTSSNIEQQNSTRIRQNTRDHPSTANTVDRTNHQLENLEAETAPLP
Target sequence (P41143 whole entry, looked up): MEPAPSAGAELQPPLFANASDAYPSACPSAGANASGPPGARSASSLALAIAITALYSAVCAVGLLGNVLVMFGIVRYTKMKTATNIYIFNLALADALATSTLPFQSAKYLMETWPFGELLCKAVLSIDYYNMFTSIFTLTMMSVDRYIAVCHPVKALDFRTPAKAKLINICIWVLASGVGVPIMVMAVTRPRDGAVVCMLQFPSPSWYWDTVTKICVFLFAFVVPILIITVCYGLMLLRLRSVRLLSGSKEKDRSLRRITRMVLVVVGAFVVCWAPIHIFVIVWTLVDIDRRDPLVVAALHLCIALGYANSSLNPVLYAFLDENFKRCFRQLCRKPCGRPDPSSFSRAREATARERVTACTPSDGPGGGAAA
An asterisk follows results filed as active; . = no result shown.

SMILES	PfGluPho inh	B2AR ag	MC4R ag barr	MC4R antagonist	ABHD5-PLIN5 inh	MC4R barr conf	MOR DOR agonist
CC(C)Oc1ccc(CCC(=O)N/N=C/c2ccc3c(c2)OCO3)cc1	8	-5	1	9	6	.	.
O=C1NC(=O)C(Cc2ccccc2)(c2ccccc2)N1 (configuration not stated)	4	5	0	2	7	.	.
Cc1cccc(NC(=S)N(CCN2CCOCC2)Cc2cc3cc4c(cc3[nH]c2=O)OCCO4)c1	-6	5	2	12	1	.	.
COc1ccc(OCc2nn3c(-c4cccc(OC)c4)nnc3s2)cc1	0	-5	11*	7	-2	4	3
Cc1cc(C)c2nc(-c3ccccn3)cc(C(=O)NCc3ccc(S(N)(=O)=O)cc3)c2c1	-7	-6	9.7*	2	5	0	5
c1ccc(NC2=NCCCCS2)cc1	-1	3	-1	7	-5	.	.
CCCc1cc(=O)oc2cc(OCC(=O)NCCc3c[nH]c4ccccc34)ccc12	-26	1	17*	4	-9	14*	25*
O=C(CN1CCCC1c1cccs1)Nc1cc(S(=O)(=O)N2CCCCC2)ccc1Cl (configuration not stated)	6	-14	-6	11	-2	.	.
COc1ccc(N2CCN(C(=O)COC(=O)c3nc(Cl)ccc3Cl)CC2)cc1	9	.	-1	-1	-4	.	.
CCC(=O)Oc1cccc(C(=O)Nc2cccc(NC(=O)c3ccco3)c2)c1	-14	-5	0	10	1	.	.
CC(C)CCCCCCCCCCCCC(=O)NCC(=O)NC1C(C)OC(Nc2ncnc3nc[nH]c23)C(O)C1O (configuration not stated)	-20	3	16*	7	5	11*	28*
COc1cccc(OCC(=O)NN=C2c3ccccc3-c3ccccc32)c1	-2	2	65*	-4	1	8	6
CCCc1cc(=O)[nH]c(SCC(=O)N(CCOC)c2c(N)n(Cc3ccccc3)c(=O)[nH]c2=O)n1	-2	-1	-4	10	-2	.	.
CCn1c(SCCN2CCCCC2)nc2c1c(=O)n(C)c(=O)n2C	20	-1	0	-1	-4	.	.
COc1ccc(/C=N/NC(=O)c2sccc2C)c2ccccc12	-9	2	19*	-3	-10	11*	8
CC1c2[nH]c3ccccc3c2C[C@H]2C(=O)N(CCCN(C)C)CC(=O)N12 (some centres not stated)	0	-5	-1	5	5	.	.
Cc1ccc(C)c(OCCC(=O)OCC(=O)NCCNC(=O)COC(=O)CCOc2cc(C)ccc2C)c1	18	-6	11*	-4	12	1	5
CC(C)(C)c1ccc(S(=O)(=O)NCCOCC(F)(F)C(F)F)cc1	5	10	13*	-4	7	1	13
O=C(COc1ccc2ccccc2c1)Nc1nc2ccccc2[nH]1	-11	-13	10*	2	-3	0	6
CC(=O)Nc1cccc(C(=O)/C=C/c2ccc(N(C)C)cc2)c1	34	3	1	3	13	.	.
COc1ccc(Cl)cc1-c1cc(C(=O)Nc2ccc(F)cc2)[nH]n1	.	.	16*	2	-7	0	9
CCn1c(COc2ccc3c(c2)OCO3)nnc1SCC(=O)c1ccc(Cl)cc1	12	-3	9.9*	-7	1	2	4
